# Fibroblast inh: blocks proliferation of human lung fibroblasts; LL 47 human lung fibroblast viability, ATP luminescence; hits give low values; viability, % at 10 µM; 85,000 tested, 1.1% active; AID 719;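 active means viability at or below 50% in the single dose screen; inactive means viability above 50%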;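 further: compound exposure lasted 72 h before the ATP readout; 100% = median luminescence of untreated cell-only wells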
#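 Test system: LL 47 human lung fibroblasts / Quantity: 1,150 cells in each well / Medium: IMEM growth medium with 15% fetal bovine serum / Incubation: 72 h compound exposure at 37 °C after overnight plating / Detection: CellTiter-Glo luminescence measuring cellular ATP / Read-out: % viability versus median cells-only luminescence / Benchmarks: cell-only wells, no compound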
# HCT116 bCat-KO: beta-catenin-lacking colon tumor cell growth suppression; HCT116 beta-catenin knockout viability, CellTiter-Glo, 60 h; hits give low values; viability, % at 10 µM; 140,000 tested, 1.5% active; AID 818;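 active means viability at or under a set limit, the compound median less 4 SD, cut at about 6% in these data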;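 further: 0% = Hyamine 1622 control at 20 µM and 100% = untreated cell control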
# H69AR inhibit: blocks growth of human H69AR lung tumor cells | H69AR lung tumor viability, ATP luminescence, 72 h; hits give low values | viability, % at 10 µM | 85,000 tested, 6% active;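 active means viability at or below 40%; inactive means viability above 40%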;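 further: multidrug resistant small cell line overexpressing MRP-1 efflux transporter; 100% = mean luminescence of untreated control wells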
# PTEN del growth: suppresses growth of cells with PTEN deletion. 140,000 tested, 1.2% active. viability, % at 10 µM. HCT116 PTEN-null viability, CellTiter-Glo, 60 h; hits give low values;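 active means viability at or below a set limit, 4 SD under the median of all tested compounds, cut at about 3.7% in these data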;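 further: PTEN knockout HCT116 line with beta catenin targeted HCT116 as companion control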
# HUVEC inhibit: blocks proliferation of human endothelial cells; HUVEC proliferation, CellTiter-Glo luminescence, 72 h; hits give low values; viability, % at 10 µM (by protocol); AID 648; 86,000 tested, 1.1% active;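 active means viability at or below 30%; inactive means viability above 30%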;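 further: 100% = median luminescence of DMSO-only cell control wells on each plate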
# Numbers without * were called inactive; . = not tested or not shown. The full list was thinned out, with hits kept by preference.
SMILES,Fibroblast inh,HCT116 bCat-KO,H69AR inhibit,PTEN del growth,HUVEC inhibit
Cn1cc([N+](=O)[O-])c(C(=O)Nc2cc(Oc3cccnc3)cc([N+](=O)[O-])c2)n1,.,1.6*,.,0.3*,.
CCc1cc2c(=O)n(Cc3ccco3)c(SCc3c(C)noc3C)nc2s1,49*,24,13*,22,56
COCCn1c(SCC(=O)N2CC(=O)Nc3ccccc32)nc2ccccc21,.,94,.,90,.
Cc1ccc(NC(=O)CSc2nnc3n2CCCCC3)cc1,.,98,.,105,.
CC(C)NCC(O)Cn1c2c(c3ccccc31)CCc1c-2cnn1-c1ccccc1 (stereo unspecified),.,1.5*,.,2.0*,.
Cn1c(-c2cc(Br)ccc2O)n[nH]c1=S,93,90,100,83,88
CCSc1nc(-c2ccccc2)nc(C(Cl)Cl)n1,.,4.2*,.,2.0*,.
COc1ccccc1NC(=O)c1ccc(-c2ccccc2F)o1,91,83,53,84,75
COc1ccc(CC(=O)Nc2ccc(-c3noc(COc4ccccc4C)n3)cc2)cc1,102,109,84,104,97
Cc1nc(NC(=O)CSc2nc3cccnc3n2C2CCCCC2)sc1C,14*,90,29*,68,52
COc1ccc(N(C(=O)Cc2cccs2)C(C(=O)NC2CCCCC2)c2cccn2C)cc1 (stereo unspecified),86,90,78,83,78
CCc1ccc(-c2nc(CN3CCC(C(=O)NCc4ccccc4OC)CC3)c(C)o2)cc1,66,21,18*,34,32
Cc1nc(-n2[nH]c3c(c2=O)CCCC3)[nH]c(=O)c1Cc1ccccc1,.,5.3*,.,3.2*,.
CCCCN1C(=O)C(O)(CC(=O)c2ccco2)c2cc(Br)ccc21 (stereo unspecified),68,14,21*,15,65
CC(C)c1nn2c(=O)cc(O)nc2s1,.,99,.,107,.
CCC1CCCCN1C(=O)CSc1nc2c([nH]c3ccccc32)c(=O)n1C (stereo unspecified),105,88,34*,76,85
C=CCNC(=O)CCCc1ccccc1,101,72,1.4*,69,100
Cc1ccc(NC(=O)Cn2nnc(C(=O)NCc3ccccc3)c2N)cc1C,.,100,.,100,.
Clc1ccsc1-c1csc(-c2cccnc2)n1,75,47,17*,46,38
O=S(=O)(c1ccc(Br)cc1)N1CCN(c2ccc3nnc(-c4ccccc4)n3n2)CC1,101,24,30*,33,82
COc1ccc2c(c1)OCC1=C2CCC2(C)C(=O)CC=C12 (stereo unspecified),93,57,11*,54,77
CCOc1ccc(Cl)cc1S(=O)(=O)n1cnc2cc(C)c(C)cc21,91,77,57,80,91
Cc1cc(NC(=O)C2C3C(=O)N(CC4CCCO4)C(C(=O)NCc4ccccc4)C34C=CC2(C)O4)no1 (stereo unspecified),102,87,91,89,89
O=C(OCC(=O)N1CCN(C(=O)c2ccco2)CC1)c1cc(-c2ccc(Cl)c(Cl)c2Cl)nc2ccccc12,104,58,0.9*,34,6.3*
O=C(CN1CCCCC1)Nc1ccc(NC(=O)c2ccccc2Cl)cc1Cl,.,86,.,92,.
SMILES,Fibroblast inh,HCT116 bCat-KO,H69AR inhibit,PTEN del growth,HUVEC inhibit
Cc1onc(-c2c(F)cccc2Cl)c1C(=O)N1CCCc2ccccc21,85,53,19*,37,63
COc1ccccc1-c1cc(C(F)(F)F)nc(S(=O)(=O)CCCC(=O)NC(C)C)n1,.,6.0*,.,4,.
Cc1ccc(S(=O)(=O)c2cc3c(=O)n4cccc(C)c4nc3n(CC3CCCO3)c2=N)cc1 (stereo unspecified),94,.,40*,.,79
COc1cccc(OC)c1C(=O)OCC(=O)Nc1ccc(OC(F)(F)F)cc1,.,102,.,91,.
Cc1nn(Cc2cccc(F)c2)c(C)c1NC(=O)c1c(Cl)cnn1C,.,95,.,88,.
C=C(C)COc1ccc(-c2[nH]ncc2-c2ccc(Br)cc2)c(O)c1,.,1.8*,.,2.2*,.
FC(F)(F)c1nnc2c(Sc3ccccn3)nc3ccccc3n12,.,2.1*,.,2.7*,.
COc1cc(/C=C2/CCC/C(=C\c3cc(O)c(OC)c(Cl)c3)C2=O)cc(Cl)c1O,.,2.0*,.,1.9*,.
CCCCNS(=O)(=O)c1ccc2nc(-c3cccs3)cc(C(=O)NCC(OC)OC)c2c1,.,83,.,84,.
Cc1ccc2[nH]c(=O)c(CN(Cc3ccc4c(c3)OCO4)Cc3nnnn3C3CCCC3)cc2c1,87,64,11*,43,65
CC(=O)Oc1c(S(=O)(=O)c2ccc(C)cc2)c(C)nn1C(C)(C)C,102,104,91,100,108
COc1cc(NC(=O)C2CCCN(S(=O)(=O)c3cccc4nsnc34)C2)cc(OC)c1 (stereo unspecified),.,71,.,73,.
CN=C1CC(SC)=C1c1ccc(C)cc1,33*,91,38*,114,61
CS(=O)(=O)c1ccc2nc(NC(=O)Cc3ccccc3)sc2c1,100,.,72,.,92
O=C(/C=C/c1c[nH]c2ccccc12)c1cccc2ccccc12,.,48,.,32,.
CC1=C(C(=O)OCc2ccc3c(c2)OCO3)C(c2ccccc2OCc2ccccc2)NC(=O)N1 (stereo unspecified),96,60,77,56,86
CCn1nc(C(=O)NC2=NCCS2)c2ccccc2c1=O,93,99,98,105,2.7*
Cc1cc(NC(=O)CSc2nc(C3CC3)nc3sc(C)c(C)c23)no1,67,31,24*,31,72
N#C/C(=C\c1ccc(OCc2ccccc2)cc1)C(=O)Nc1nc2c(s1)CCN(Cc1ccccc1)C2,17*,50,22*,30,13*
COC(=O)c1ccc(COC(=O)c2ccc(SC)cc2OC)cc1,.,88,.,96,.
COc1cc(CNCCc2ccc(F)cc2)ccc1OCc1ccc(Cl)nc1,.,15,.,15,.
OC(c1ccccc1)(c1ccc(F)cc1)C(c1ccccc1)N1CCOCC1 (stereo unspecified),95,58,41,53,116
C=C(C)COc1ccc(-c2[nH]ncc2-c2ccc(OC)c(OC)c2)c(O)c1,46*,13,.,12,45
CCCCCCCCCCCCCCCC[n+]1ccc(C(N)=O)cc1,.,1.1*,.,1.1*,.
Cc1cc(C(=O)NCCN2CCN(c3cccc(Cl)c3)CC2)n(-c2ccccc2)n1,58,10,29*,19,53
O=C(COC(=O)c1ccccc1C(=O)c1ccc(Cl)cc1)NC(c1ccccc1)c1ccccc1,.,72,.,73,.
COc1ccc(NC(=S)N2CCNC(=O)C2CC(=O)Nc2cccc(Cl)c2C)cc1 (stereo unspecified),.,94,.,90,.
CCOC(=O)c1c(C)c(C(=O)Nc2cc(F)ccc2F)c(C)n1C,66,30,20*,28,55

# Bioassay records (PubChem BioAssay)
